# Variants at the floor of the assay were thinned out.
# B1: tRNA (parent)
# chain: GUUCCGUUGGCGUAAUGGUAACGCGUCUCCCUCCUAAGGAGAAGACUGCGGGUUCGAGUCCCGUACGGAACG
# Variants of: B1
# Test: yeast fitness relative to wild type (ratio to wild type); higher = fitter; tRNA-Arg(CCU), competitive growth, 37 C, YPD
# How it was run: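 Amplicons of the tRNA-Arg(CCU) gene were sequenced, 100-nucleotide paired-end, from the start population and from each end population of a pooled yeast competition. The competition, in six parallel replicates, lasted 24 hours in YPD at 37°C. Fitness relative to wild type was calculated from changes in genotype frequencies. Genotypes had to have ≥ 100 starting reads, and estimates < 0.5 were set to 0.5.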
row,Variant,yeast fitness
1,U3C A14U A40G C61G,0.567
2,C4A A15G C22U A36U C60A,≤ 0.5
3,U3C G9A U13G U26C,≤ 0.5
4,U3G G44A C66U,0.582
5,U3A U19A C62U,0.776
6,U3C C11A C24U A42G G63A,≤ 0.5
7,U3C U8A,0.639
8,U3C U8C,0.906
9,U3C G38C A40G,0.501
10,U3C G9C C11U C30G A43C U59A G67C A69C,≤ 0.5
11,C4A C5G U53A,≤ 0.5
12,U3G A14C C24G A36G,≤ 0.5
13,C4A A20U U28A C31U C55G A57C,≤ 0.5
14,U3C A40U,0.976
15,U3G C11U G67A,0.564
16,U3C A45U U59C,0.699
17,U3G C55U,0.784
18,U3C A57C,0.504
19,C4A C11A C33G A57C C61G,0.534
20,U3C U19A C22U G63A,≤ 0.5
21,C4A A45U C55U A70C,≤ 0.5

row,Variant,yeast fitness
1,C4A A15G C62U,0.594
2,U3C C27A,0.706
3,U3C A20G C24U G52A A57U C62A,≤ 0.5
4,U3G C4U A20G U35A G58A G67U,≤ 0.5
5,U3C U8A A15C,≤ 0.5
6,C4A A14G U64A A70C,≤ 0.5
7,U3G U59C,0.888
8,U3G C5U,0.724
9,U3C C31U A42G U54A,≤ 0.5
10,U3A U16C C33G C62U,≤ 0.5
11,U3C C31A C49G A70C,≤ 0.5
12,U3C G41A A65C,0.51
13,U3G C5A A20G C29U C31A C55U A57C,≤ 0.5
14,U3C C27G U28A,≤ 0.5
15,C4A,0.998
16,U3A U26A C66U,≤ 0.5
17,U3G A43G G56A,0.601
18,U3C A43C A65U,0.604
19,U3G G38A C60A,≤ 0.5
20,U3C G10C C27U G68C,≤ 0.5
21,U3C G41A U53G U59A C62G,≤ 0.5

row,Variant,yeast fitness
1,U3G G6A U8C,≤ 0.5
2,U3G U7C G18A C30G G41U C49G,≤ 0.5
3,U3C C11G C34G A36C G52A C60G,≤ 0.5
4,U3C C24A C66U,≤ 0.5
5,C4A A36G C55A C61U,≤ 0.5
6,U3C C5U G39C,0.57
7,U3G C29A U53A,≤ 0.5
8,U3C C5U U8C U13C C29U C46A A65U C66A,≤ 0.5
9,C4A C5A A20U,0.605
10,U3C C5G A20G G63C C66G,≤ 0.5
11,C4A A15G G17A C33U G39C C55A G67C,≤ 0.5
12,U3G C11U A40C A45C U47C A57C C62U,≤ 0.5
13,U3C A21C,0.831
14,U3C C24U,1.01
15,U3C A40G G58C A70U,≤ 0.5
16,C4A C11U A45U C66U,≤ 0.5
17,U3C A20G A43G,0.744
18,U3G G17C G18C C22A C60A C66U,≤ 0.5
19,U3C U47A U53C,≤ 0.5
20,U3C G12A G50A,0.662
21,C4A A15G C27U,0.664

row,Variant,yeast fitness
1,U3C C66A,0.711
2,U3C C66U,0.904
3,U3G U8C A15U G25A C49A,≤ 0.5
4,U3G G63A,0.849
5,C4A A14G G17A C60G,≤ 0.5
6,U3C G12A A57C C61A A69C,≤ 0.5
7,U3C C4A G23A C31G A40C,≤ 0.5
8,U3A U54C,0.777
9,U3C A15C U47G U54A G58A,≤ 0.5
10,U3G C5G A20C,≤ 0.5
11,U3G G48A U53G,≤ 0.5
12,U3G C11G A15C C60U,≤ 0.5
13,C4A C5U C34U U64G A69U,≤ 0.5
14,C4A A21G C60G G67A,≤ 0.5
15,U3G U13C C33G,≤ 0.5
16,U3C A20U C30U A37G,0.633
17,C4A C11U U32A G38C U47A U53G,0.56
18,U3G U54G A57C,≤ 0.5
19,C4A C11G C34U,≤ 0.5
20,U3C C46A G67A A70C,0.556

# — the RNAGym collection of RNA variant scans (doi:10.1126/science.aae0568)
